Usually pIC50 stands for the negative decadic logarithm of the IC50, by convention in mol/L. A lower pIC50 goes with a large IC50. As a reminder, the inhibition is the percentage by which the read-out fell short of the control. High values mean a response far below the control, low ones a response near the control.

The structures appear in SMILES notation. pIC50: −log10 of the molar value.

The text below walks through data of ChEMBL document CHEMBL1126713, “Nonpeptide angiotensin II receptor antagonists. 1. Synthesis and in vitro structure-activity relationships of 4-[[[(1H-pyrrol-1-ylacetyl)amino]phenyl]methyl]imidazole derivatives as angiotensin II receptor antagonists” (J Med Chem, 1993).

One experiment addresses T1, Type-1 angiotensin II receptor B (Rattus norvegicus, UniProt P29089).
T1 sequence (P29089 whole entry): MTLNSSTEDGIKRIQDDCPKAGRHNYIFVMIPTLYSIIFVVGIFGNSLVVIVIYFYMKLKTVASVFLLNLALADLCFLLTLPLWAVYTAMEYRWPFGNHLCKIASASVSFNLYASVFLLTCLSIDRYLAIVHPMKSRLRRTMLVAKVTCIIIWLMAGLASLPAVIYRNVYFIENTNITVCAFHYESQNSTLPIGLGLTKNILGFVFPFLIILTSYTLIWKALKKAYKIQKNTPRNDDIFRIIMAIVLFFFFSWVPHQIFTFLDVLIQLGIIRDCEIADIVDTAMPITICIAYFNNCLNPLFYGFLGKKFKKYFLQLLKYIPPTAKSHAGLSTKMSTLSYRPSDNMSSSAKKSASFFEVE
Description: Binding affinity against angiotensin II receptor type 1 (AT1) from rat liver.
Conditions: not given
In outline: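 Compounds were added from DMSO at 100× the final concentration. Samples were filtered on glass-fiber filters presoaked in Tris pH 7.7 with bacitracin and scintillation-counted. Nonspecific binding used 10 μM saralasin. IC50 came from nonlinear mass-action fits of five or six doses or more (mean ± SEM).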
As to `CCCCc1nc(Cl)c(CC(=O)O)n1Cc1ccc(NC(=O)[C@H](Cc2ccccc2)n2c(C)ccc2C)cc1`, the pIC50 was 6.43.
`CCCCc1nc(Cl)c(CC(=O)OC)n1Cc1ccc(NC(=O)[C@H](Cc2ccccc2)n2cccc2C(=O)OC)cc1` had a pIC50 of 6.30.
`CCCCc1nc(Cl)c(CO)n1Cc1ccc(NC(=O)[C@H](CCCC)n2cccc2C(=O)OC)cc1` gave a pIC50 of 6.23.
On the same count and under the same terms, next, `CCCCc1nc(-n2cccc2)c(C(=O)O)n1Cc1ccc(NC(=O)[C@H](Cc2ccccc2)n2cccc2C(=O)O)cc1`: 6.47; `CCCCc1nc2c(C)cccc2n1Cc1ccc(NC(=O)[C@H](Cc2ccccc2)n2cccc2C(=O)O)cc1`: 6.03.
The same measure, in the same setting: next, `CCCCc1ncc(C(=O)O)n1Cc1ccc(NC(=O)[C@H](Cc2ccccc2)n2cccc2C(=O)O)cc1`: 7.70; `CCCCc1nc(Cl)c(CO)n1Cc1ccc(NC(=O)[C@H](Cc2ccccc2)n2cccc2C(=O)O)cc1`: 6.74; `CCc1nc2c(C)cc(C)nc2n1Cc1ccc(NC(=O)[C@H](Cc2ccccc2)n2cccc2C(=O)O)cc1`: 7.22.
As for `CCCCc1nc(Cl)c(CC(=O)OC)n1Cc1ccc(NC(=O)[C@H](Cc2cccs2)n2cccc2C(=O)OC)cc1`, the pIC50 is 6.10.
On the same count and under the same terms, the value for `CCCCc1nc(Cl)c(CO)n1Cc1ccc(NC(=O)C(Cc2ccccc2)c2nn[nH]n2)cc1` (configuration not stated) was 5.59.
Still for that read-out and setting: next, `CCCCc1nc(Cl)c(C(=O)O)n1Cc1ccc(NC(=O)[C@H](Cc2cccs2)n2cccc2)cc1`: 6.17; `CCCCc1nc(Cl)c(CO)n1Cc1ccc(NC(=O)C(=O)c2ccccc2)cc1`: 4.96.
On the same count and under the same terms, the value for `CCCCc1nc(Cl)c(CC(=O)O)n1Cc1ccc(NC(=O)[C@H](Cc2ccccc2)n2cccc2)cc1` was 6.68; that for `CCCCc1nc(Cl)c(CC(=O)O)n1Cc1ccc(NC(=O)[C@H](Cc2ccccc2)n2cc(C#N)c3ccccc32)cc1` was 5.89; that for `CCCCc1nc(Cl)c(CO)n1Cc1ccc(-c2ccccc2C(=O)O)cc1` was 6.52.
The compound `CCCCc1nc(Cl)c(CC(=O)O)n1Cc1ccc(NC(=O)[C@H](Cc2ccccc2)n2cccc2C)cc1` gave a pIC50 of 6.85. This pIC50 lies 0.33 log units higher than the previous one.
On the same count and under the same terms, the value for `CCCCc1nc(Cl)c(CO)n1Cc1ccc(NC(=O)[C@H](c2ccccc2)n2cccc2C(=O)OC)cc1` was 5.95.
Compound `CCCCc1nc(Cl)c(CC(=O)O)n1Cc1ccc(NC(=O)[C@H](Cc2cccs2)n2cccc2C(=O)O)cc1` showed a pIC50 of 7.62. This pIC50 is 1.67 log units higher than that of the compound before.
The same measure, in the same setting: the value for `CCCCc1nc(Cl)c(CO)n1Cc1ccc(NC(=O)Cn2cccc2C(=O)OC)cc1` was 5.08; that for `CCCCc1nc(Cl)c(CCC(=O)O)n1Cc1ccc(NC(=O)[C@H](Cc2ccccc2)n2cccc2C(=O)O)cc1` was 7.66.
The same measure, in the same setting: next, `CCCCc1nc(-n2cccc2)c(C(=O)OCC)n1Cc1ccc(NC(=O)[C@H](Cc2ccccc2)n2cccc2C(=O)O)cc1`: 5.60.
In turn, `CCCCc1nc(Cl)c(CCC(=O)OC)n1Cc1ccc(NC(=O)[C@H](Cc2ccccc2)n2cccc2C(=O)OC)cc1` showed a pIC50 of 6.68.
Still for that read-out and setting: the value for `CCCCc1nc(Cl)c(CC(=O)O)n1Cc1ccc(NC(=O)[C@H](Cc2ccccc2)n2ccc(C(=O)OCC)c2)cc1` was 6.62; that for `CCc1nc2c(C)cc(C)nc2n1Cc1ccc(NC(=O)[C@H](Cc2ccccc2)n2cccc2C(=O)OC)cc1` was 6.48.
The same measure, in the same setting: next, `CCCCc1nc(Cl)c(CC(=O)O)n1Cc1ccc(NC(=O)[C@H](Cc2ccccc2)n2ccc(C(=O)OCC)c2C)cc1`: 6.85; `CCCCc1nc(Cl)c(CC(=O)OC)n1Cc1ccc(NC(=O)[C@H](Cc2ccccc2)n2ccc(C(=O)OCC)c2C)cc1`: 5.83.
Still for that read-out and setting: the value for `CCCCc1nc(Cl)c(C(=O)O)n1Cc1ccc(-c2ccccc2C(=O)O)cc1` was 7.04.
Compound `CCCCc1nc(Cl)c(CO)n1Cc1ccc(NC(=O)[C@H](Cc2ccccc2)n2cccc2C(=O)OC)cc1` had a pIC50 of 6.68.
Still for that read-out and setting: next, `CCCCc1nc(Cl)c(CO)n1Cc1ccc(NC(=O)C(C#N)Cc2ccccc2)cc1` (configuration not stated): 5.59; `CCCCc1nc(Cl)c(C(=O)O)n1Cc1ccc(NC(=O)[C@H](Cc2cccs2)n2cccc2C(=O)O)cc1`: 6.74.
Still for that read-out and setting: next, `CCCCc1nc(Cl)c(C(=O)O)n1Cc1ccc(NC(=O)[C@H](Cc2ccccc2)n2cccc2C(=O)O)cc1`: 7.10.

For another experiment, the species on record is Oryctolagus cuniculus. Nature of the experiment: Inhibition of Angiotensin II induced contraction of isolated rabbit aortic rings. Particulars: Aorta. Format: functional. In outline: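 Thoracic aortic rings, 4–5 mm, from New Zealand White rabbits (3–4 kg) were held in PSS at 37 °C under 95% O2/5% CO2, with isometric force recorded. Rings were equilibrated 1.5 h, primed with 122 mM KCl and given two 10^-8 M AII control contractions. Compound in DMSO was incubated 10 min before the AII concentration–response was repeated. IC50 is the concentration halving AII contraction relative to the averaged controls.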
`CCCCc1ncc(C(=O)O)n1Cc1ccc(NC(=O)[C@H](Cc2ccccc2)n2cccc2C(=O)O)cc1` had a pIC50 of 6.96.
Same read-out and setting: the value for `CCCCc1nc(Cl)c(CO)n1Cc1ccc(NC(=O)[C@H](Cc2ccccc2)n2cccc2C(=O)O)cc1` was 4.77.
Regarding `CCCCc1nc(Cl)c(CC(=O)O)n1Cc1ccc(NC(=O)[C@H](Cc2ccccc2)n2cccc2)cc1`, the pIC50 was 5.20.
The same measure, in the same setting: next, `CCCCc1nc(Cl)c(CC(=O)O)n1Cc1ccc(NC(=O)[C@H](Cc2ccccc2)n2cccc2C(=O)O)cc1`: 6.28.
Still for that read-out and setting: the value for `CCCCc1nc(Cl)c(CC(=O)O)n1Cc1ccc(NC(=O)[C@H](Cc2ccccc2)n2cccc2C)cc1` was 5.19; that for `CCCCc1nc(Cl)c(CCC(=O)O)n1Cc1ccc(NC(=O)[C@H](Cc2ccccc2)n2cccc2C(=O)O)cc1` was 6.66; that for `CCCCc1nc(Cl)c(CC(=O)O)n1Cc1ccc(NC(=O)[C@H](Cc2ccccc2)n2ccc(C(=O)OCC)c2)cc1` was 4.85.
`CCCCc1nc(Cl)c(C(=O)O)n1Cc1ccc(NC(=O)[C@H](Cc2ccccc2)n2cccc2C(=O)O)cc1` gave a pIC50 of 6.26.

A further experiment concerns the target T2, Type-1 angiotensin II receptor B (Rattus norvegicus) (UniProt P29089).
T2 sequence (whole entry): T1 sequence (P29089 whole entry)
Nature of the experiment: Binding affinity against angiotensin II (AT1 receptor) from rat liver expressed as % inhibition at 10 e -7 M.
Conditions: not given
In the case of `CCCCc1nc(Cl)c(CO)n1Cc1ccc(NC(=O)[C@H](Cc2ccccc2)n2cccc2)cc1`, the inhibition came out at 8.1%.
Compound `CCCCc1nc(Cl)c(CC(=O)O)n1Cc1ccc(NC(=O)CCc2ccccc2)cc1` yielded an inhibition of 7.8%.
The same measure, in the same setting: the value for `CCCCc1nc(Cl)c(C(=O)OC)n1Cc1ccc(NC(=O)[C@H](Cc2cccs2)n2cccc2)cc1` was 2.5%; that for `CCCCc1ncc(C(=O)OC)n1Cc1ccc(NC(=O)[C@H](Cc2ccccc2)n2cccc2C(=O)OC)cc1` was 33%.
Same read-out and setting: the value for `CCCCc1nc(Cl)c(CC(=O)OC)n1Cc1ccc(NC(=O)[C@H](Cc2ccccc2)n2cccc2C)cc1` was 14.8%; that for `CCCCc1nc(Cl)c(C(=O)OC)n1Cc1ccc(NC(=O)[C@H](Cc2cccs2)n2cccc2C(=O)OC)cc1` was 11%; that for `CCCCc1nc(Cl)c(CC(=O)OC)n1Cc1ccc(NC(=O)[C@H](Cc2ccccc2)n2ccc(C(=O)OCC)c2)cc1` was 7.2%.
Consider `CCCCc1nc(Cl)c(C(=O)OC)n1Cc1ccc(NC(=O)[C@H](Cc2ccccc2)n2cccc2C(=O)OC)cc1`, for which the inhibition was found to be 15%.
